This is a sample that favours compounds with a hit; in the whole collection about 9.6% have one here.
MT stabilize HCS – microtubule stabilizers in HeLa cells | AID 2205 | actives 0.83% (n = 200,000) | % tubulin-high responders, % at 10 µM | HeLa tubulin immunostaining HCS, 24 h; share of cells brighter than vehicle mean+2SD;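 active = plate Z-score above 3 for both tubulin-high and condensed-nucleus cell shares, with cell loss under 80%, at 10 µM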;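 note: anti alpha tubulin signal scored within the nucleus-defined area of each cell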
BaF3 parental – reduces parental Ba/F3 cell viability, JAK2V617F counter-screen. inhibition, % at 5.6 µM. AID 1486. actives 1.1% (n = 220,000). CellTiter-Glo ATP luminescence;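 active = inhibition above a per-campaign cutoff, the mean inhibition of all tested compounds plus 3 SD, cut at about 27% in these data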;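 note: 0% = DMSO wells and 100% = JAK Inhibitor I control wells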
L major viab – reduces viability of Leishmania major promastigotes | resazurin fluorescence viability | inhibition, % at 10 µM | actives 9% (n = 200,000) | AID 1063; in the data active = inhibition above about 50%;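 note: promastigotes grown with compound for 44 hours at 28 °C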
Ba/F3 V617F tox – reduce viability of Ba/F3 cells dependent on JAK2V617F; inhibition, % at 5.6 µM; actives 1.1% (n = 220,000); Ba/F3 EpoR-JAK2V617F viability, ATP luminescence;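 active = inhibition above the campaign mean plus 3 SD over all tested compounds, cut at about 24% in these data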;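 note: cytokine-independent growth of Ba/F3 cells driven by EpoR plus mutant JAK2; 0% = DMSO-treated cells and 100% = JAK inhibitor I control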
b-catenin transl – alters nuclear translocation of beta-catenin in HeLa cells; immunofluorescence imaging; nuclear translocation activity, % at 5 µM; actives 0.3% (n = 190,000); AID 1665;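 active = nuclear translocation activity above 50% at 5 µM, with a well cell count of 50 or more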;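 note: per-cell ratio of nuclear to cytoplasmic median beta-catenin stain intensity; plate controls were DMSO negative control for no effect and GSK-3 inhibitor IX positive control for full effect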
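System: HeLa cells, endogenous beta-catenin; compound dosing: 5 µM primary single dose, 0.1% DMSO, 0.02–20 µM confirmation series; incubation: 24 h compound exposure at 37°C, 5% CO2; signal: beta-catenin immunofluorescence imaging with DAPI; evaluation: % activation, nuclear-to-cytoplasmic median beta-catenin signal ratio per cell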
APP 5UTR inh – APP translation inhibition | SH-SY5Y APP 5'UTR-luciferase reporter, luminescence | inhibition, % at 2 µM | actives 0.82% (n = 190,000) | AID 1285;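 active = inhibition above a set limit, derived from the sample mean plus 3 SD, cut at about 45% in these data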
Active calls of the source: *.

`CCOP(=O)(OCC)C(Nc1cccc(C(F)(F)F)c1)c1ccc(Br)cc1` (configuration not stated) gave MT stabilize HCS 2.3, BaF3 parental 3.0, L major viab 98.9*, Ba/F3 V617F tox 0.0, b-catenin transl -0.2 and APP 5UTR inh -5.9.
Cc1ccc(OCC(=O)Nc2cccc(S(=O)(=O)N3CCOCC3)c2)c([N+](=O)[O-])n1 was read as MT stabilize HCS 2.1, BaF3 parental 9.3, L major viab 23.8, Ba/F3 V617F tox 3.9, b-catenin transl -1.5 and APP 5UTR inh -19.3.
CCOC(=O)C1(Cc2cccc(OC)c2)CCN(Cc2ccc(OC)c(O)c2)CC1 was read as MT stabilize HCS 1.6, BaF3 parental 9.6, L major viab 84.7*, Ba/F3 V617F tox -2.0, b-catenin transl 0.1 and APP 5UTR inh -9.8.
O=C(Nc1cccc(Cl)c1)N1CCN2C(=O)c3ccccc3C12c1ccccc1 (configuration not stated) was read as MT stabilize HCS 3.7, BaF3 parental -0.1, L major viab 97.9*, Ba/F3 V617F tox -2.5, b-catenin transl -0.4 and APP 5UTR inh 5.8.
For N#C/C(=C\c1ccccc1[N+](=O)[O-])C(=O)NC1CCCCC1 the results were MT stabilize HCS 2.7, BaF3 parental -2.3, L major viab 99.5*, Ba/F3 V617F tox -4.5, b-catenin transl -1.2 and APP 5UTR inh 7.8.
`Cc1cc(C)cc(OCCNS(=O)(=O)c2cccs2)c1` gave MT stabilize HCS 2.5, BaF3 parental 8.0, L major viab 8.7, Ba/F3 V617F tox 1.3, b-catenin transl 0.3 and APP 5UTR inh -20.8.
`COc1cc(C2C(C#N)=C(N)Oc3c2ccc2ccccc32)ccc1OCC(=O)Nc1ccc(C)cc1` (configuration not stated) gave MT stabilize HCS 24.9, BaF3 parental 9.4, L major viab 69.1*, Ba/F3 V617F tox -2.0, b-catenin transl 27.5 and APP 5UTR inh -18.0.
`c1ccc2c(c1)oc1c(NCCN3CCOCC3)ncnc12` gave MT stabilize HCS 1.7, BaF3 parental 2.0, L major viab 8.7, Ba/F3 V617F tox 2.1, b-catenin transl -0.7 and APP 5UTR inh 6.0.
For O=[N+]([O-])c1ccc(N=Nc2ccc(O)cc2O)cc1 the results were MT stabilize HCS 22.0*, BaF3 parental 3.3, L major viab 9.5, Ba/F3 V617F tox -3.9 and APP 5UTR inh 15.3.
COc1cc2nc(CN3CCN(c4ncc(C(F)(F)F)cc4Cl)CC3)[nH]c(=O)c2cc1OC was read as b-catenin transl -0.7.
COc1ccc(CCN(C(=O)C(F)(F)F)C(C(=O)NC2CCCC2)c2cccs2)cc1 (configuration not stated) was read as MT stabilize HCS 1.9, BaF3 parental -4.5, L major viab 61.8*, Ba/F3 V617F tox -2.4 and APP 5UTR inh -2.2.
Screening O=C(CN1CCN(C(=O)C2COc3ccccc3O2)CC1)Nc1ccccc1 (configuration not stated) returned BaF3 parental 0.8, Ba/F3 V617F tox -0.8 and b-catenin transl 1.1.
For O=C1CC(N2CCN(Cc3ccc4c(c3)OCO4)CC2)C(=O)N1Cc1ccc(N2CCCC2=O)cc1 (configuration not stated) the results were MT stabilize HCS 8.4, BaF3 parental 0.6, L major viab 6.9, Ba/F3 V617F tox -3.1, b-catenin transl 0.4 and APP 5UTR inh 12.9.
For CCc1ccccc1NC(=S)N(Cc1cccnc1)Cc1ccco1 the results were MT stabilize HCS 4.7, BaF3 parental -1.5, L major viab 98.8*, Ba/F3 V617F tox -2.2, b-catenin transl 1.1 and APP 5UTR inh -2.0.
Screening O=C(CSc1nc2sc3c(c2c(=O)n1-c1ccccc1)CCCC3)NCc1ccco1 returned MT stabilize HCS 5.1, BaF3 parental -1.2, L major viab -2.0, Ba/F3 V617F tox -5.0, b-catenin transl 0.2 and APP 5UTR inh 4.5.
`CCCCNc1nc2ccccc2n1CC(=O)N1CCc2ccccc2C1` gave MT stabilize HCS 5.4, BaF3 parental 4.6, L major viab 69.9*, Ba/F3 V617F tox 4.3, b-catenin transl -1.5 and APP 5UTR inh 12.4.
`CN1CCC(OC(=O)c2cccc(Br)c2)CC1` gave MT stabilize HCS 1.7, BaF3 parental 5.2, L major viab 93.1*, Ba/F3 V617F tox -1.9, b-catenin transl 4.5 and APP 5UTR inh 12.5.
Screening O=C(c1cc(N2C(=O)C3C4CCC(C4)C3C2=O)ccc1Cl)N1CCCCCC1 (configuration not stated) returned MT stabilize HCS 1.6, BaF3 parental 7.8, L major viab -4.1, Ba/F3 V617F tox -0.6, b-catenin transl -2.8 and APP 5UTR inh 6.4.

Source: PubChem
